These results are taken from paper PMC4002122 (Chemical Research in Toxicology, 2014).

The target in series [1] is T1, UGT1A7 (Homo sapiens, UniProt Q9HAW7).
T1 sequence (Q9HAW7 26-530): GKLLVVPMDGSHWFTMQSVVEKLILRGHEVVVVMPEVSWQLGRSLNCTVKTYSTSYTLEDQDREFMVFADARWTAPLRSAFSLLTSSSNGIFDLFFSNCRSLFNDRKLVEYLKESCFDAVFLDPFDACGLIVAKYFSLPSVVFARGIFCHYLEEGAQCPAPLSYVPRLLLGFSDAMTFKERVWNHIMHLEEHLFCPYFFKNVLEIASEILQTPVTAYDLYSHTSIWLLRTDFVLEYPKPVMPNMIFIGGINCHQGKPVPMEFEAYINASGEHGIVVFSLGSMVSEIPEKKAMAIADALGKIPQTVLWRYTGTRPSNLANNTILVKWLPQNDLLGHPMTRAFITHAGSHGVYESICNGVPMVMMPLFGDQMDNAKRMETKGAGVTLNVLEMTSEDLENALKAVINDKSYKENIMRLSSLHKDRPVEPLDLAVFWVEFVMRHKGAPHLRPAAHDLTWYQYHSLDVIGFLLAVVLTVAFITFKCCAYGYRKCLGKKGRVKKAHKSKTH
Nature of the series: Steady state kinetics of glucuronidation by recombinant UGT1A7. Format: in vitro ADME.

In series [2] the test system is tubulin. The note with it: cited from earlier work.
Series [3] in a line: Glucuronidation by human hepatic microsomes. It is filed as in vitro ADME. The note with it: 60 min, 50 μg of human liver proteins, 0.25 mM substrate, 3 mM UDP-GlcUA. The gist of the method: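 Microsomes from individual human livers (10 donors), a pooled liver sample and hepatosomes, or from intestines (13 donors). Substrate dried from ethanol, redissolved in DMSO and sonicated. Incubated 37 °C, 60 min; ethanol stop, centrifuged. Glucuronides measured by reversed-phase HPLC-UV; nmol/mg/min, median and range.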

In series [4] the target is T2, UGT2B15 (Homo sapiens, UniProt P54855).
T2 sequence (P54855 24-530): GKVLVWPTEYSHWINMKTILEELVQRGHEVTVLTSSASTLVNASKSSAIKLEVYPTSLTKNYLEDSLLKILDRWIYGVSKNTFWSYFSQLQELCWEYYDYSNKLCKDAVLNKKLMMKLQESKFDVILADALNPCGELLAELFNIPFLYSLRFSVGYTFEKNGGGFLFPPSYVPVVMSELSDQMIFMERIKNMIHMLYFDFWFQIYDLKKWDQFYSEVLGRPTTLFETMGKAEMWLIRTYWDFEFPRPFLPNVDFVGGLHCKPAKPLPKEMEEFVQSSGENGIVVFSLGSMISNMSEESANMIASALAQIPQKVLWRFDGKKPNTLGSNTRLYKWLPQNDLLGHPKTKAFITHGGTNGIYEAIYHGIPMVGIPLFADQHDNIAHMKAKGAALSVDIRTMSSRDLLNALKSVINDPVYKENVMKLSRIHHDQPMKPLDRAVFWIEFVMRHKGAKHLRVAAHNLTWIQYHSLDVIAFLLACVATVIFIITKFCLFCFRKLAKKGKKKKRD
Nature of the series: Screening of recombinant UGT2B15 for glucuronidation activity. Format: in vitro ADME. The note with it: 250 μM substrate, 5 μg protein, 60 min, 37 °C. The gist of the method: (§1)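 UGT1A1, 1A3, 1A4 and 1A6–1A10 were His-tagged and expressed in baculovirus-infected Sf9 cells; UGT2B4, 2B7, 2B15 and 2B17 were commercial membranes run per supplier protocol. 5 μg membrane protein with 250 μM substrate, 2 mM UDP-GlcUA, Tris–HCl pH 7.4, MgCl2, saccharolactone, 2% DMSO; 37 °C, 60 min; no-substrate controls. Products measured by HPLC-UV/vis; β-glucuronidase hydrolysis separated O- from carboxyl glucuronides.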

In series [5] the target is T3, UGT2B4 (Homo sapiens, UniProt P06133).
T3 sequence (P06133 24-528): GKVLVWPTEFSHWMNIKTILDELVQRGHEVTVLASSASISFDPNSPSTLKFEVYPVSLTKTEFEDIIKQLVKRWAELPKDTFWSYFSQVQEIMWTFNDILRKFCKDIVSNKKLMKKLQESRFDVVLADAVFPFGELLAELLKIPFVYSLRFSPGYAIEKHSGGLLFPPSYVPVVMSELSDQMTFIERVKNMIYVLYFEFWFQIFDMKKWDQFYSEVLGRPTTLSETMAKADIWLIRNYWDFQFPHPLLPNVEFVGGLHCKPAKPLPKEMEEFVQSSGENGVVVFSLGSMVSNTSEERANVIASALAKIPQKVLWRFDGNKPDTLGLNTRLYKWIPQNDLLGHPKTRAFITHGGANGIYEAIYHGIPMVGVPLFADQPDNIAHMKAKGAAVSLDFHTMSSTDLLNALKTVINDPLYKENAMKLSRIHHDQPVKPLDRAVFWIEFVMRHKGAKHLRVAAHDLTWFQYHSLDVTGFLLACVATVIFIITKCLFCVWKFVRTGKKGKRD
Nature of the series: Screening of recombinant UGT2B4 for glucuronidation activity. It is filed as in vitro ADME. The note with it: 250 μM substrate, 5 μg protein, 60 min, 37 °C. The procedure, abridged: as §1

The structures appear in SMILES notation.

On to `COc1ccc(/C=C(/C(=O)O)c2cc(OC)c(OC)c(OC)c2)cc1O` [NI-12a, (E)-3-(3-hydroxy-4-methoxyphenyl)-2-(3,4,5-trimethoxyphenyl)acrylic acid], for which the NI-12a-COO-gluc formation entry in series [1] (COO-glucuronide) is given as “not produced”. The kinetic model result in series [1] (NI-12a-O-gluc formation) was “uncompetitive substrate inhibition and USI”. The Ks in series [1] (NI-12a-O-gluc formation, USI model) turned out to be 242 ± 133 µM. In addition, in series [2], the antitubulin activity result is “effective antitubilin agent”.

Consider `COc1cc(/C=C/c2cc([N+](=O)[O-])c(O)c([N+](=O)[O-])c2)cc(OC)c1` [DNR-1, (E)-4-(3,5-dimethoxystyryl)-2,6-dinitrophenol], for which the “metabolism with human liver microsomes” value in series [3] is on record as “not metabolized”. In addition, the “glucuronidation activity (glucuronide formed)” value in series [4] and in series [5] was “No activity” each time.

Take `COc1ccc(C=Cc2cc(OC)cc(OC)c2/C=N/O)cc1` [NI-ST-05, (E)-2,4-dimethoxy-6-(4-methoxystyryl)benzaldehyde oxime]: the “NI-ST-05–N–O-gluc formation” value in series [1] (N–O-glucuronide) is recorded as “not produced”. The “glucuronidation activity (glucuronide formed)” value in series [4] and in series [5] was “inactive” each time.
